Experimental data: ChEMBL document CHEMBL3352487, “Synthesis, antibacterial activity, and biological evaluation of formyl hydroxyamino derivatives as novel potent peptide deformylase inhibitors against drug-resistant bacteria” (Eur J Med Chem, 2014)
≈ marks a conversion by molar mass, not a printed value.

What was measured:
Format in all cases: functional
Staphylococcus aureus [1] = assay: Antimicrobial activity against Staphylococcus aureus after 24 hrs by broth microdilution method
In short: (§1)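 Broth microdilution following NCCLS M7-A4; ATCC strains and clinical isolates from a provincial hospital.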

Staphylococcus aureus [2] = assay: Antimicrobial activity against methicillin-resistant Staphylococcus aureus after 24 hrs by broth microdilution method
In short: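 Broth microdilution following NCCLS M7-A4, using ATCC strains and clinical isolates from a provincial hospital.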

Escherichia coli [3] = assay: Antimicrobial activity against Escherichia coli isolate 2 after 24 hrs by broth microdilution method; conditions: isolate 2, 24 h; in short: as §1
[4] = tested on: Staphylococcus epidermidis; assay: Antimicrobial activity against Staphylococcus epidermidis after 24 hrs by broth microdilution method; in short: as §1
Staphylococcus aureus [5] = assay: Antimicrobial activity against methicillin-susceptible Staphylococcus aureus after 24 hrs by broth microdilution method; in short: as §1
Escherichia coli [6] = assay: Antimicrobial activity against Escherichia coli isolate 1 after 24 hrs by broth microdilution method; conditions: isolate 1, 24 h; in short: as §1

| Compound | MIC (Staphylococcus aureus [1]) [µg/mL] | MIC (Staphylococcus aureus [2]) [µg/mL] | MIC (Escherichia coli [3]) [µg/mL] | MIC [4] [µg/mL] | MIC (Staphylococcus aureus [5]) [µg/mL] | MIC (Escherichia coli [6]) [µg/mL] |
| --- | --- | --- | --- | --- | --- | --- |
| CCCC[C@H](CN(O)C=O)C(=O)N1CC=C[C@H]1C(=O)Nc1ccccn1 | 0.125 (≈ 0.347 µM) | 0.125 (≈ 0.347 µM) | 32 (≈ 88.8 µM) | 0.5 (≈ 1.39 µM) | 1 (≈ 2.77 µM) | > 64 |
| CCCC[C@H](CN(O)C=O)C(=O)N1CC=C[C@H]1C(=O)N1CCOCC1 | > 64 | 32 (≈ 90.5 µM) | > 64 | > 64 | > 64 | > 64 |
| CCCC[C@H](CN(O)C=O)C(=O)N1CC=C[C@H]1C(=O)NC1CC1 | 64 (≈ 198 µM) | 2 (≈ 6.18 µM) | 32 (≈ 99 µM) | 4 (≈ 12.4 µM) | 32 (≈ 99 µM) | 64 (≈ 198 µM) |
| CCCC[C@H](CN(O)C=O)C(=O)N1CC=C[C@H]1C(=O)Nc1ccc(Cl)cc1 | 8 (≈ 20.3 µM) | 1 (≈ 2.54 µM) | > 64 | 4 (≈ 10.2 µM) | 2 (≈ 5.08 µM) | > 64 |
| CCCC[C@H](CN(O)C=O)C(=O)N1CC=C[C@H]1C(=O)Nc1ccccc1Br | 32 (≈ 73 µM) | 1 (≈ 2.28 µM) | > 64 | 8 (≈ 18.3 µM) | 4 (≈ 9.13 µM) | > 64 |
| CCCC[C@H](CN(O)C=O)C(=O)N1CC=C[C@H]1C(=O)Nc1cccc(Br)c1 | 8 (≈ 18.3 µM) | 0.125 (≈ 0.285 µM) | 16 (≈ 36.5 µM) | 1 (≈ 2.28 µM) | 1 (≈ 2.28 µM) | 64 (≈ 146 µM) |
| CCCC[C@H](CN(O)C=O)C(=O)N1CC=C[C@H]1C(=O)Nc1ccc(Br)cc1 | 4 (≈ 9.13 µM) | 0.5 (≈ 1.14 µM) | > 64 | 2 (≈ 4.56 µM) | 1 (≈ 2.28 µM) | > 64 |
| CCCC[C@H](CN(O)C=O)C(=O)N1CC=C[C@H]1C(=O)Nc1ccccc1Cl | 0.5 (≈ 1.27 µM) | 0.25 (≈ 0.635 µM) | 64 (≈ 162 µM) | 1 (≈ 2.54 µM) | 2 (≈ 5.08 µM) | > 64 |
| CCCC[C@H](CN(O)C=O)C(=O)N1CC=C[C@H]1C(=O)Nc1ccc(F)cc1 | 2 (≈ 5.3 µM) | 1 (≈ 2.65 µM) | 64 (≈ 170 µM) | 4 (≈ 10.6 µM) | 2 (≈ 5.3 µM) | > 64 |
| CCCC[C@H](CN(O)C=O)C(=O)N1CC=C[C@H]1C(=O)Nc1ccc([N+](=O)[O-])cc1 | 0.5 (≈ 1.24 µM) | 0.5 (≈ 1.24 µM) | 32 (≈ 79.1 µM) | 0.5 (≈ 1.24 µM) | 2 (≈ 4.95 µM) | > 64 |
| CCCC[C@H](CN(O)C=O)C(=O)N1CC=C[C@H]1C(=O)Nc1ccc(OC)cc1 | 0.5 (≈ 1.28 µM) | 1 (≈ 2.57 µM) | > 64 | 2 (≈ 5.14 µM) | 2 (≈ 5.14 µM) | > 64 |
| CCCC[C@H](CN(O)C=O)C(=O)N1CC=C[C@H]1C(=O)Nc1nnc(C(F)(F)F)s1 | 32 (≈ 73.5 µM) | 8 (≈ 18.4 µM) | > 64 | 16 (≈ 36.7 µM) | 16 (≈ 36.7 µM) | > 64 |
| CCCC[C@H](CN(O)C=O)C(=O)N1CC=C[C@H]1C(=O)N[C@@H](C)c1ccccc1 | 4 (≈ 10.3 µM) | 8 (≈ 20.6 µM) | > 64 | 8 (≈ 20.6 µM) | 16 (≈ 41.3 µM) | > 64 |
| CCCC[C@H](CN(O)C=O)C(=O)N1CC=C[C@H]1C(=O)N[C@H](C)c1ccccc1 | 4 (≈ 10.3 µM) | 2 (≈ 5.16 µM) | > 64 | 4 (≈ 10.3 µM) | 16 (≈ 41.3 µM) | > 64 |
| CCCC[C@H](CN(O)C=O)C(=O)N1CC=C[C@H]1C(=O)Nc1ccccc1 | 4 (≈ 11.1 µM) | 1 (≈ 2.78 µM) | 64 (≈ 178 µM) | 2 (≈ 5.56 µM) | 8 (≈ 22.3 µM) | > 64 |
| C=C1C[C@@H](C(=O)N2CCOCC2)N(C(=O)[C@H](CCCC)CN(O)C=O)C1 | 4 (≈ 10.9 µM) | 4 (≈ 10.9 µM) | > 64 | 8 (≈ 21.8 µM) | 64 (≈ 174 µM) | > 64 |
| C=C1C[C@@H](C(=O)Nc2ccccc2)N(C(=O)[C@H](CCCC)CN(O)C=O)C1 | 1 (≈ 2.68 µM) | 0.5 (≈ 1.34 µM) | > 64 | 1 (≈ 2.68 µM) | 4 (≈ 10.7 µM) | 64 (≈ 171 µM) |
| C=C1C[C@@H](C(=O)Nc2ccc(F)cc2)N(C(=O)[C@H](CCCC)CN(O)C=O)C1 | 0.5 (≈ 1.28 µM) | 0.25 (≈ 0.639 µM) | 64 (≈ 163 µM) | 0.5 (≈ 1.28 µM) | 2 (≈ 5.11 µM) | 64 (≈ 163 µM) |
